Test results taken from ChEMBL document CHEMBL1127061, “Hemicholinium and related lipids: inhibitors of protein kinase C” (J Med Chem, 1993).

Target: Protein kinase C (PKC)
Experiment: Inhibition of protein kinase C (PKC) purified from rat brain
Method in brief: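 Mostly purified rat brain PKC, histone kinase assay on ice-set tubes: 3 nM TPA, 8 μg/mL phosphatidylserine, 1 mM EGTA (no calcium), 4% glycerol, 20 mM Tris-Cl pH 7.4. Started with [γ-32P]ATP (20 μM), MgCl2 10 mM, p-nitrophenyl phosphate 5 mM, lysine-rich histone 240 μg/mL; 30 °C, 10 min; radioactivity counted. Compounds 0.16–160 μg/mL, 2.4% DMSO final; duplicate runs averaged.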

| Structure (SMILES) | IC50 [µM] |
| --- | --- |
| CCCCCCCCCCCCCCCC1(OC)C[N+](C)(C)CCO1.[Br-] (configuration not stated) | 3.9 |
| CCCCCCCCCCCCCCCCCCC1(O)C[N+](C)(C)CCO1.[Br-] (configuration not stated) | 6.5 |
| CCCCCCCCCCCCC1(O)C[N+](C)(C)CCO1.[Br-] (configuration not stated) | 13 |
| CCCCCCCCCCCCCC1(O)C[N+](C)(C)CCO1.[Br-] (configuration not stated) | 12 |
| CCCCCCCCCCCCCCC1(O)C[N+](C)(C)CCO1.[Br-] (configuration not stated) | 7.6 |
| CCCCCCCCCCCCCCCC1(O)C[N+](C)(C)CCO1.[Br-] (configuration not stated) | 7.3 |
| CCCCCCCCCCCCCCCC(=O)C[N+](C)(C)CCCO.[Br-] | 6.9 |
| CCCCCCCCCCC1(O)C[N+](C)(C)CCO1.[Br-] (configuration not stated) | 170 |
| CCCCCCCCCCCCCCCCC1(O)C[N+](C)(C)CCO1.[Br-] (configuration not stated) | 7.6 |
| CCCCCCCCCCCCCCCCCC1(O)C[N+](C)(C)CCO1.[Br-] (configuration not stated) | 7.1 |
| CCCCCCCCCCCCCCCC(=O)OC(CC(=O)[O-])C[N+](C)(C)C (racemic) [Palmitoyl-carnitine] | 15.8 |
| CCCCCCCCCCCCCCC[C@@]1(O)C[N+](C)(C)C[C@@H](CC(=O)[O-])O1 [HEMIACYLCARNITINIUM] | 49.6 |
